Source: PubChem BioAssay
In the library only some 5.9% were active in any assay of this set; here they are far more common.
Pf Dd2 inh – blocks growth of Plasmodium falciparum Dd2 parasites; P. falciparum Dd2 growth, SYBR Green, 72 h; stronger effect = lower value; activity change, % at 10 µM; actives 2.3% (n = 94,000); AID 1159554; in the data active means activity change below about -80%
Tcruzi prolif – inhibitors of T. cruzi proliferation. T. cruzi beta-gal in NIH3T3, GalScreen luminescence, 90 h. inhibition, % at 8.34 µM. actives 5.9% (n = 77,000). AID 624255;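 active means mean inhibition above about 93%, with at least 55% of replicates each passing it, limit read from the data, passing the limit was not always enough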
GASC1 inh – blocks human GASC-1 (KDM4C) demethylase activity | GST-KDM4C 2-372, H3K9me3 peptide, LANCE TR-FRET | Q9H3R0 | actives 0.15% (n = 96,000) | inhibition, % at 12.5 µM | AID 720574;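 active means mean replicate inhibition above about 25%, with at least 55% of replicates also reaching it, limit read from the data, passing the limit was not always enough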
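System – N-terminal GST-fused human GASC-1 (KDM4C) fragment, residues 2-372 · Input – enzyme final amount 10 nM · Technique – LANCE TR-FRET, Eu antibody, ULight-streptavidin, EDTA, ex 340 nm, em 618/671 nm · Medium – HEPES buffer, pH 7.5, plus ascorbate · Incubation – enzyme reaction 30 min, then detection 60 min, both room temperature · Reagent – H3K9me3 peptide with Fe(II)/2OG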
IDH1 mut inh – inhibitors of human IDH1 R132H; O75874; IDH1 R132H reductase, diaphorase/resazurin fluorescence, 60 min; inhibition, % at 10 µM; actives 0.18% (n = 70,000); AID 624101; in the data active means inhibition above about 34%;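 further: 0% = DMSO and 100% = no enzyme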
Target sequence (O75874 whole entry R132H): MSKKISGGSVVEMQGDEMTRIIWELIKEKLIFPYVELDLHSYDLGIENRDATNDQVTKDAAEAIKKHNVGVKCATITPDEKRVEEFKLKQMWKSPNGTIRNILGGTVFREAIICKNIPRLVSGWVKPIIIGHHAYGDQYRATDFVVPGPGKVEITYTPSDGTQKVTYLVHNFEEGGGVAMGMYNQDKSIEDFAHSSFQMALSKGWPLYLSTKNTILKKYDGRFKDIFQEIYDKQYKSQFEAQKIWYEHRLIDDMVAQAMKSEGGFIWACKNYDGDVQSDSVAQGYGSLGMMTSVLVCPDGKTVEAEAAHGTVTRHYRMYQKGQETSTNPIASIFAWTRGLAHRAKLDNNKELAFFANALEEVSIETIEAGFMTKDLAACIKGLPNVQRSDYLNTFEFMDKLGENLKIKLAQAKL
* marks the source's active call; other numbers are inactive results; ? = inconclusive; . = no result given.

SMILES	Pf Dd2 inh	Tcruzi prolif	GASC1 inh	IDH1 mut inh
CC(C)(C)[S@](=O)N1Cc2cc(C(=O)N[C@@H]3CCN(Cc4ccccc4)C3)nc(-c3cccc(-c4cccnc4)c3)c2[C@@H]1CCO	-88*	91	-3	1
CCOC(=O)c1ccc(NC(=O)Cn2cc(C#N)c3ccccc32)cc1	.	.	.	0
COC(=O)c1ccc(CN2CC(=O)N3[C@H](CO)[C@@H](c4ccc(-c5ccccc5F)cc4)[C@H]3C2)cc1	-83*	.	9	.
COc1cc(CCC(O)CC(O)CCc2ccc(O)c(OC)c2)ccc1O (stereo not given)	.	.	.	0
COc1ccc(OC(C)C(=O)Nc2cc(C)c(Cl)cc2OC)cc1 (stereo not given)	.	.	.	0
O=C(Nc1cccc(F)c1)N1CC(=O)N2[C@H](C1)[C@@H](c1ccc(C#CC3CC3)cc1)[C@@H]2CO	-82*	.	0	.
C[C@@H]1CN([C@@H](C)CO)C(=O)Cc2cc(NC(=O)Cn3cnnn3)ccc2O[C@H]1CN(C)Cc1ccc(C(F)(F)F)cc1	-8	66	?	74*
C[C@H](CO)N1C[C@H](C)[C@H](CN(C)S(=O)(=O)c2ccc(F)cc2)OCc2ccccc2-c2c(n(C)c3ccccc23)C1=O	-87*	84	-1	-2
COc1ccc2c3c([nH]c2c1)[C@H](CO)N(Cc1nccs1)CC31CN(Cc2cccnc2)C1	-88*	.	0	.
COc1cccc(-c2ccc3c(c2)[C@@H]2[C@@H](CCN2C(=O)C2CCCCC2)[C@H](CO)N3)c1	-89*	.	-2	.
COc1ccccc1C#Cc1ccc([C@H]2[C@@H](C#N)N(C(=O)C3CCCC3)[C@H]2CO)cc1	-97*	.	-3	.
CC(=O)N1CCCCN2[C@H](CO)[C@@H](c3ccc(-c4cccc(C)c4)cc3)[C@H]2C1	25	-7	-3	.
COc1ccc2c3c([nH]c2c1)[C@H](CO)N(C(=O)C1CCCCC1)CC31CCN(Cc2nccs2)CC1	-88*	.	0	.
O=C(C[C@H]1C[C@@H]2c3cc(NC(=O)c4ccc5c(c4)OCO5)ccc3O[C@@H]2[C@@H](CO)O1)NCc1cc(F)ccc1F	-17	52	1	-1
CCCC#Cc1ccc2c(c1)O[C@@H](CN(C)Cc1cncnc1)[C@@H](C)CN([C@H](C)CO)S2(=O)=O	-13	50	18	1
CCC(=O)N1CC2(C1)[C@@H](c1ccc(-c3cccc(OC)c3)cc1)[C@@H](CO)N2C(C)=O	-90*	.	3	.
Cc1ccc(S(=O)(=O)N(C)C[C@@H]2Oc3cc(C#Cc4ccncc4)ccc3S(=O)(=O)N([C@@H](C)CO)C[C@H]2C)cc1	-81*	82	.	0
COC(=O)c1c(NC(=O)Cn2cc([N+](=O)[O-])cn2)sc2c1CCCC2	.	.	.	0
COC(=O)c1ccc(COc2ccc3c(C)cc(=O)oc3c2)o1	.	.	.	0
CC(C)NC(=O)N1[C@H](C#N)[C@H](c2ccc(C#CC3CCCCC3)cc2)[C@@H]1CO	-81*	93	-4	.
C[C@@H]1CN([C@H](C)CO)S(=O)(=O)c2ccc(C3=CCCC3)cc2O[C@@H]1CN(C)CC1CC1	-31	63	-1	-1
Cc1ccccc1NS(=O)(=O)c1ccc(Cl)c(C(=O)Nc2ccccc2C(=O)O)c1	.	.	.	1
C[C@H](O)C#Cc1ccc([C@@H]2[C@H]3CN(C(=O)c4ccc5c(c4)OCO5)CCCCN3[C@H]2CO)cc1	17	33	2	.
